Data published in ChEMBL document CHEMBL3792366, “Role of disulfide linkage in action of bis(dialkylaminethiocarbonyl)disulfides as potent double-Edged microbicidal spermicide: Design, synthesis and biology” (Eur J Med Chem, 2016).
Values after ≈ are worked out from the molar mass of the structure shown.

Legend:
[1] = system: Trichophyton mentagrophytes; test: Antifungal activity against Trichophyton mentagrophytes after 48 hrs by broth microdilution method; assay type: functional
Summary of the method: (§1)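 NCCLS broth microdilution in RPMI 1640 buffered with MOPS; starting inoculum 1–5 × 10^3 CFU/mL; plates incubated at 35 °C; MIC read after 48 h.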

[2] = Spermicidal activity in human sperms assessed as motility measured within 30 secs by phase contrast microscopy; assay type: functional, Sperm
Summary of the method: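 Liquefied human semen (0.05 mL) was added to 0.25 mL test solution and vortexed 10 s at low speed. Motile sperm were scored visually under phase contrast in five fields within 30 s; assays in triplicate; MEC = minimum effective concentration.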

[3] = system: Cryptococcus neoformans; test: Antifungal activity against Cryptococcus neoformans after 48 hrs by broth microdilution method; assay type: functional; summary of the method: as §1
[4] = system: Trichomonas vaginalis; test: Potency index, ratio of metronidazole MIC to compound MIC for metronidazole-resistant trophozoite stage of Trichomonas vaginalis ATCC 50143; assay type: functional
[5] = system: Candida albicans; test: Antifungal activity against Candida albicans after 48 hrs by broth microdilution method; assay type: functional; summary of the method: as §1
[6] = system: Trichomonas vaginalis; test: Antitrichomonas activity against metronidazole-resistant trophozoite stage of Trichomonas vaginalis ATCC 50143 assessed as cell viability under anaerobic condition after 48 hrs by trypan blue exclusion assay; assay type: functional; conditions: ATCC 50143, 48 h
Summary of the method: (§2)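 Log-phase T. vaginalis grown in TYM with 10% FCS, vitamin mix and penicillin/streptomycin at 37 °C. Compounds were made as 100 µg/mL DMSO stocks and serially diluted in TYM down to 0.1 µg/mL; DMSO/TYM served as vehicle. Parasites were incubated anaerobically at 37 °C, and viability was checked by trypan blue exclusion from 3 to 48 h. MIC = lowest concentration killing all cells by 48 h; each test was repeated three times.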

[7] = system: Sporothrix schenckii; test: Antifungal activity against Sporothrix schenckii after 48 hrs by broth microdilution method; assay type: functional; summary of the method: as §1
[8] = system: Trichomonas vaginalis; test: Antitrichomonas activity against trophozoite stage of Trichomonas vaginalis clinical isolate assessed as cell viability under anaerobic condition after 48 hrs by trypan blue exclusion assay; assay type: functional; summary of the method: as §2
[9] = system: Candida parapsilosis; test: Antifungal activity against Candida parapsilosis ATCC 22019 after 48 hrs by broth microdilution method; assay type: functional; conditions: Lodderomyces parapsilosis, ATCC 22019, 48 h; summary of the method: as §1
[10] = Selectivity index, ratio of IC50 for Lactobacillus jensenii ATCC 25258 to MIC for metronidazole resistant trophozoite stage of Trichomonas vaginalis ATCC 50143
[11] = system: HeLa; test: Cytotoxicity against human HeLa cells after 5 hrs by lactate dehydrogenase release assay; assay type: cell-based
Summary of the method: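 HeLa cells were seeded at 2×10^4/well in triplicate and grown 24 h at 37 °C in 5% CO2. The DMEM was then replaced with medium holding serially diluted compound, and plates were incubated 5 h. LDH release in the supernatant was measured colorimetrically at 490 nm, and IC50 was derived from it.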

[12] = Selectivity index, ratio of IC50 for Lactobacillus jensenii ATCC 25258 to MIC for trophozoite stage of Trichomonas vaginalis clinical isolate
[13] = Toxicity in Lactobacillus jensenii ATCC 25258 after 72 hrs

SMILES	MIC [1] [µM]	MEC [2] [%]	MIC [3] [µM]	Ratio [4]	MIC [5] [µM]	MIC [6] [µM]	MIC [7] [µM]	MIC [8] [µM]	MIC [9] [µM]	Selectivity Index [10]	IC50 [11] [mM]	Selectivity Index [12]	IC50 [13] [mM]
S=C(SSC(=S)N1CCCC1)N1CCCC1 [BIS(PYRROLIDINYLTHIOCARBONYL)DISULFIDE]	10.6 (≈ 3.1 µg/mL)	1	2.6 (≈ 0.761 µg/mL)	16	10.6 (≈ 3.1 µg/mL)	10.6 (≈ 3.1 µg/mL)	21.3 (≈ 6.23 µg/mL)	10.6 (≈ 3.1 µg/mL)	21.3 (≈ 6.23 µg/mL)				
S=C(SCCN1CCCC1)N1CCN(C(=S)SSC(=S)N2CCN(C(=S)SCCN3CCCC3)CC2)CC1	74.7 (≈ 50 µg/mL)	0.002	74.7 (≈ 50 µg/mL)		74.7 (≈ 50 µg/mL)	> 149	74.7 (≈ 50 µg/mL)	46.7 (≈ 31.2 µg/mL)	74.7 (≈ 50 µg/mL)	> 18	2.74	58	6.08
CCOC(=O)N1CCN(C(=S)SSC(=S)N2CCN(C(=O)OCC)CC2)CC1	107 (≈ 49.8 µg/mL)	1	26.7 (≈ 12.5 µg/mL)	8	53.4 (≈ 24.9 µg/mL)	13.3 (≈ 6.21 µg/mL)	107 (≈ 49.8 µg/mL)	13.3 (≈ 6.21 µg/mL)	53.4 (≈ 24.9 µg/mL)				
S=C(SSC(=S)N1CCN(CCN2CCOCC2)CC1)N1CCN(CCN2CCOCC2)CC1	91 (≈ 49.9 µg/mL)	0.005	> 91	2	> 91	45.5 (≈ 25 µg/mL)	91 (≈ 49.9 µg/mL)	22.7 (≈ 12.5 µg/mL)	> 91	3	0.169	7	6.48
S=C(SSC(=S)N1CCCCCC1)N1CCCCCC1	17.9 (≈ 6.24 µg/mL)	>1	4.4 (≈ 1.53 µg/mL)	4	8.9 (≈ 3.1 µg/mL)	35.8 (≈ 12.5 µg/mL)	17.9 (≈ 6.24 µg/mL)	286 (≈ 99.7 µg/mL)	143 (≈ 49.9 µg/mL)				
S=C(SSC(=S)N1CCN(C23CC4CC(CC(C4)C2)C3)CC1)N1CCN(C23CC4CC(CC(C4)C2)C3)CC1	84.6 (≈ 50 µg/mL)	1	84.6 (≈ 50 µg/mL)		84.6 (≈ 50 µg/mL)	> 169	84.6 (≈ 50 µg/mL)	> 169	84.6 (≈ 50 µg/mL)				
C=CCN1CCN(C(=S)SSC(=S)N2CCN(CC=C)CC2)CC1	124 (≈ 49.9 µg/mL)	0.001	> 124	2	62 (≈ 25 µg/mL)	62 (≈ 25 µg/mL)	> 124	15.5 (≈ 6.24 µg/mL)	124 (≈ 49.9 µg/mL)	21	1.34	86	3.61
S=C(SSC(=S)N1CCN(c2ncccn2)CC1)N1CCN(c2ncccn2)CC1	104 (≈ 49.8 µg/mL)	1	104 (≈ 49.8 µg/mL)		> 104	> 208	104 (≈ 49.8 µg/mL)	104 (≈ 49.8 µg/mL)	> 104				
CC1CCN(C(=S)SSC(=S)N2CCC(C)CC2)CC1	35.8 (≈ 12.5 µg/mL)	1	8.9 (≈ 3.1 µg/mL)	4	17.9 (≈ 6.24 µg/mL)	35.8 (≈ 12.5 µg/mL)	35.8 (≈ 12.5 µg/mL)	35.8 (≈ 12.5 µg/mL)	143 (≈ 49.9 µg/mL)				
S=C(SSC(=S)N1CCOCC1)N1CCOCC1	38.4 (≈ 12.5 µg/mL)	0.1	38.4 (≈ 12.5 µg/mL)	16	76.9 (≈ 25 µg/mL)	9.6 (≈ 3.12 µg/mL)	76.9 (≈ 25 µg/mL)	9.6 (≈ 3.12 µg/mL)	76.9 (≈ 25 µg/mL)				
CCCCSC(=S)N1CCN(C(=S)SSC(=S)N2CCN(C(=S)SCCCC)CC2)CC1	42.5 (≈ 24.9 µg/mL)	>1	85.1 (≈ 50 µg/mL)		> 85.1	> 170	85.1 (≈ 50 µg/mL)	> 170	42.5 (≈ 24.9 µg/mL)				
